Results on ten compounds are retold here after ChEMBL document CHEMBL5614452, “Synthesis and Optimization of Small Molecule Inhibitors of Prostate Specific Antigen” (ACS Med Chem Lett, 2024).

Series [1] concerns the target T1, Prostate-specific antigen (Homo sapiens) (UniProt P07288).
T1 sequence (whole entry): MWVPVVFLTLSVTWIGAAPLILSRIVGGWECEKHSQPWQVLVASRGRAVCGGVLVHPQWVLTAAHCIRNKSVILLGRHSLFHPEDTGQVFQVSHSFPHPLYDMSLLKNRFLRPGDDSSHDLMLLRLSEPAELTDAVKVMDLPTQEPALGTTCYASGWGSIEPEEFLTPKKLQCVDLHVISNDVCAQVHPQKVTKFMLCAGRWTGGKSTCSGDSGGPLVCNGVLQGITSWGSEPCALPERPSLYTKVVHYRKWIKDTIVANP
In words: Inhibition of recombinant human semen PSA at 0.000001 to 500 uM using Mu-HSSKLQAMC as substrate preincubated for 15 mins followed by substrate addition by fluorescence based assay. The following applies: dose lower 1e-06 µM, dose upper 500.0 µM. The class given is single protein. An outline of the steps: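 PSA inhibition in a biochemical assay. Compounds tested at 100 nM, 1 μM, 10 μM, 100 μM and 500 μM, plus a lower picomolar-level concentration. Compounds with no inhibition across this range were scored not active.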

A short description of series [2]: Stability in DMEM/F-12 medium assessed as compound remaining at 10 uM after 8 hrs by LC-MS/MS analysis. The class given is physicochemical. The following applies: read-out: Stability. An outline of the steps: (§1)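 Compound incubated in DMEM/F12 medium at 37 °C and sampled at 0, 8 and 24 h. Stability reported as percent of compound remaining.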
Series [3] is described as follows: Stability in DMEM/F-12 medium assessed as compound remaining at 10 uM after 24 hrs by LC-MS/MS analysis. The class given is physicochemical. The gist of the method:
as §1

The target in series [4] is T2, Neutrophil elastase (Homo sapiens, UniProt P08246).
T2 sequence (P08246 whole entry): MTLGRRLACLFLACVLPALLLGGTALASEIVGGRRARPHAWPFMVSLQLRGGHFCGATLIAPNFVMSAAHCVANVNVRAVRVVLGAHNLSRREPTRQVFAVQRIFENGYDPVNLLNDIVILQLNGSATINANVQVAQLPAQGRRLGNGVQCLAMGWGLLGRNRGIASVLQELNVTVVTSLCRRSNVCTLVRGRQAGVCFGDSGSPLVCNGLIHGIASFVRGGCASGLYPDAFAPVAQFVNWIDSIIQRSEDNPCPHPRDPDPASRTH
Kind of series: Inhibition of neutrophil elastase (unknown origin) using 7-amino-4-trifluoromethyl-coumarin based peptide as substrate measured for 1 hr by fluorescence based microplate reader assay. The gist of the method: (§2)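 Protease inhibition measured in biochemical enzyme assays, with the result reported as Ki.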

Series [5] can be described thus: Inhibition of alpha-chymotrypsin (unknown origin) using N-Benzoyl-L-tyrosine ethyl ester as substrate preincubated for 5 mins followed by substrate addition and measured every 1 min for 10 mins by microplate reader assay. Also noted: species or system Homo sapiens. The gist of the method: as §2
Series [6] in a line: Cytotoxicity against human Ect1/E6E7 cells incubated for 1 to 3 hrs by MTT assay. The following applies: time 1-3 hrs. The class given is toxicity, cell-based. The gist of the method:
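Ect1/E6E7 human ectocervical cells exposed to compound for 1 or 3 h, with viability read by MTT assay. Nonoxynol-9 served as the positive cytotoxic control.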

Series [7] has as its target Prothrombin (Homo sapiens, UniProt P00734). In words: Inhibition of thrombin (unknown origin) by fluorescence based assay. An outline of the steps:
as §2

Series [8] can be described thus: Drug uptake in human HepG2 cells assessed as intracellular concentration per 10^9 cells at 10 uM incubated for 2 hrs by UHPLC-TSQ analysis. The class given is ADME, cell-based. To be noted: hepg2, 2 h. An outline of the steps: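 HepG2 cells exposed to compound. Intracellular amount expressed as nmol per 10^9 cells, n = 4.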
The nature of series [9]: Aqueous solubility of compound incubated for 1 hr by HPLC analysis. The class given is physicochemical.
In series [10] the target is T3, Prostate-specific antigen (Homo sapiens, UniProt P07288).
T3 sequence (P07288 whole entry): T1 sequence (whole entry)
Kind of series: Inhibition of recombinant human semen PSA using Mu-HSSKLQAMC as substrate preincubated for 15 mins followed by substrate addition by fluorescence based assay.

The term Ki denotes a dissociation constant, usually derived from enzyme kinetics or from competition with a known ligand. One may read the solubility as how much of the substance goes into solution per volume. A high value points to a readily soluble substance.

Values after ≈ are worked out from the molar mass of the structure shown. Active and inactive are the calls of the source. No cut-off for these calls is given here.

Consider `Nc1n[nH]c(-c2cccnc2)n1`, for which the inhibition entry in series [1] was “inactive”. Turning to `COc1cncc(-c2cc(N)n(C(=O)c3ccc(OC)c(OC)c3)n2)c1`, in series [1], the inhibition result was “inactive”. As to `COc1ccc(C(=O)n2nc(-c3cccnc3)nc2N)cc1OC`, the remaining at 8 h, 10 µM in [2] is approximately 4%. In series [3], the Stability entry is recorded as “Unstable”. For the compound `COc1ccc(Cn2nc(-c3cccnc3)nc2N)cc1OC`, the inhibition result in series [1] was “inactive”. For `COc1ccc(-c2cc(N(C)C)n(C(=O)c3ccc(OC)c(OC)c3)n2)cn1`, the inhibition result in [1] was “inactive”. `COc1ccc(-c2cc(N)n(C(=O)c3ccc4[nH]cnc4c3)n2)cn1`: in series [2], the remaining at 8 h, 10 µM is approximately 47%. Moreover, the results for the Ki in [4], in [5] and in [7] were 1180 µM, 2.74 µM and 0.411 µM, respectively. Further, the Stability result in [3] was “Unstable”. Further, the Activity entry in [6] is recorded as “Non-Toxic”. For the same compound, the Drug uptake in [8] is 3.41 nmol. The compound further displayed a solubility at 1 h in series [9] of 27 µM (≈ 9.03 µg/mL). `CNc1cc(-c2ccc(OC)nc2)nn1C(=O)c1ccc(OC)c(OC)c1`: the inhibition result in series [1] is “inactive”. With `COc1ccc(CC(=O)n2nc(-c3cccnc3)nc2N)cc1OC`, the Ki in series [10] came out at 308 µM. Regarding `COc1ccc(-c2cc(N)n(C(=O)c3cc(OC)c(OC)c(OC)c3)n2)cn1`, the Ki in series [10] was 367 µM. Turning to `COc1ccc(C(=O)n2nc(-c3ccncc3)cc2N)cc1OC`, in series [10], the Ki came out at 104 µM.
